In ChEMBL document CHEMBL2150921, “Synthesis, structure-activity relationships, and docking studies of N-phenylarylformamide derivatives (PAFAs) as non-nucleoside HIV reverse transcriptase inhibitors” (Eur J Med Chem, 2012):

test system: Human immunodeficiency virus 1; assay: Antiviral activity against wild type HIV1 3B infected in human C8166 cells assessed as protection against virus-induced cytopathic effect after 3 days by syncytium reduction assay; format: functional, organism-based; details: Human immunodeficiency virus 1, 3B, C8166, 72 h
Procedure, shortened: (§1)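 C8166 cells (4 × 10⁵/mL) infected at MOI 0.06 in presence of graded compound concentrations; AZT and GW678248 as drug controls. After 3 days culture, syncytia (multinucleated giant cells) counted under inverted microscope; EC50 taken as concentration blocking 50% syncytium formation. Mean of at least two separate experiments.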

Row | SMILES | EC50 [µM]
1 | Cc1cc(S(N)(=O)=O)ccc1NC(=O)COc1ccc(Cl)cc1C(=O)c1cc(Cl)cc(C#N)c1 | 0.000103
2 | Cc1cc(S(N)(=O)=O)ccc1NC(=O)COc1ccc(Cl)cc1NC(=O)c1cccc(Cl)c1 | 0.00319
3 | Cc1cc(S(N)(=O)=O)ccc1NC(=O)COc1ccc(Cl)cc1NC(=O)c1ccccc1 | 0.00367
4 | Cc1cc(S(N)(=O)=O)ccc1NC(=O)COc1ccc(Cl)cc1NC(=O)c1ccccc1C | 0.0179
5 | Cc1cccc(C(=O)Nc2cc(Cl)ccc2OCC(=O)Nc2ccc(S(N)(=O)=O)cc2C)c1 | 0.00146
6 | Cc1ccc(C(=O)Nc2cc(Cl)ccc2OCC(=O)Nc2ccc(S(N)(=O)=O)cc2C)cc1 | 0.0051
7 | Cc1cc(S(N)(=O)=O)ccc1NC(=O)COc1ccc(Cl)cc1NC(=O)c1cccc(F)c1 | 0.00353
8 | Cc1cc(S(N)(=O)=O)ccc1NC(=O)COc1ccc(Cl)cc1NC(=O)c1ccccc1[N+](=O)[O-] | 0.0003
9 | Cc1cc(S(N)(=O)=O)ccc1NC(=O)COc1ccc(Cl)cc1NC(=O)c1cccc([N+](=O)[O-])c1 | 0.00066
10 | Cc1cc(S(N)(=O)=O)ccc1NC(=O)COc1ccc(Cl)cc1NC(=O)c1cccc(C(F)(F)F)c1 | 1.51
11 | COc1ccc(C(=O)Nc2cc(Cl)ccc2OCC(=O)Nc2ccc(S(N)(=O)=O)cc2C)cc1 | 0.204
12 | Cc1ccc(C(=O)Nc2cc(Cl)ccc2OCC(=O)Nc2ccc(S(N)(=O)=O)cc2C)c(C)c1 | 0.00056
13 | Cc1ccc(C)c(C(=O)Nc2cc(Cl)ccc2OCC(=O)Nc2ccc(S(N)(=O)=O)cc2C)c1 | 0.00037

test system: not listed separately; assay: Therapeutic index, ratio of CC50 for human C8166 cells to EC50 for HIV1 A17 harbouring RT K103N/Y181C mutant infected in human C8166 cells; format: cell-based; details: read-out: Ratio CC50/EC50
Procedure, shortened: (§2)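 CC50 from MTT assay on uninfected C8166 cells (A570/630, dose-response curve, 50% viable cell reduction) divided by EC50 from 3-day syncytium reduction assay in C8166 cells (4 × 10⁵/mL) infected at M.O.I 0.06; syncytia scored microscopically. Values are means of at least two separate experiments.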

Row | SMILES | selectivity ratio
14 | Cc1cc(S(N)(=O)=O)ccc1NC(=O)COc1ccc(Cl)cc1C(=O)c1cc(Cl)cc(C#N)c1 | > 1.37e+06
15 | Cc1cc(S(N)(=O)=O)ccc1NC(=O)COc1ccc(Cl)cc1NC(=O)c1cccc(Cl)c1 | 39.9
16 | Cc1cc(S(N)(=O)=O)ccc1NC(=O)COc1ccc(Cl)cc1NC(=O)c1ccccc1 | 130
17 | Cc1cc(S(N)(=O)=O)ccc1NC(=O)COc1ccc(Cl)cc1NC(=O)c1ccccc1C | 29.4
18 | Cc1cccc(C(=O)Nc2cc(Cl)ccc2OCC(=O)Nc2ccc(S(N)(=O)=O)cc2C)c1 | 115
19 | Cc1ccc(C(=O)Nc2cc(Cl)ccc2OCC(=O)Nc2ccc(S(N)(=O)=O)cc2C)cc1 | 58.2
20 | Cc1cc(S(N)(=O)=O)ccc1NC(=O)COc1ccc(Cl)cc1NC(=O)c1cccc(F)c1 | 239
21 | Cc1cc(S(N)(=O)=O)ccc1NC(=O)COc1ccc(Cl)cc1NC(=O)c1ccccc1[N+](=O)[O-] | 188
22 | Cc1cc(S(N)(=O)=O)ccc1NC(=O)COc1ccc(Cl)cc1NC(=O)c1cccc([N+](=O)[O-])c1 | 128
23 | Cc1cc(S(N)(=O)=O)ccc1NC(=O)COc1ccc(Cl)cc1NC(=O)c1cccc(C(F)(F)F)c1 | 2.34
24 | COc1ccc(C(=O)Nc2cc(Cl)ccc2OCC(=O)Nc2ccc(S(N)(=O)=O)cc2C)cc1 | 3.85
25 | Cc1ccc(C(=O)Nc2cc(Cl)ccc2OCC(=O)Nc2ccc(S(N)(=O)=O)cc2C)c(C)c1 | 543
26 | Cc1ccc(C)c(C(=O)Nc2cc(Cl)ccc2OCC(=O)Nc2ccc(S(N)(=O)=O)cc2C)c1 | 560

test system: Human immunodeficiency virus 1; assay: Antiviral activity against HIV1 A17 harbouring RT K103N/Y181C mutant infected in human C8166 cells assessed as protection against virus-induced cytopathic effect after 3 days by syncytium reduction assay; format: functional, organism-based; details: Human immunodeficiency virus 1, A17, C8166, 72 h
Procedure, shortened: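 C8166 cells (4 × 10⁵/mL) infected at M.O.I 0.06 in the presence of various compound concentrations; cultured 3 days, syncytia (multinucleated giant cells) scored under inverted microscope; EC50 = concentration blocking syncytia formation by 50%. AZT and GW678248 as drug controls. Mean of at least two separate experiments.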

Row | SMILES | EC50 [µM]
27 | Cc1cc(S(N)(=O)=O)ccc1NC(=O)COc1ccc(Cl)cc1C(=O)c1cc(Cl)cc(C#N)c1 | 0.00028
28 | Cc1cc(S(N)(=O)=O)ccc1NC(=O)COc1ccc(Cl)cc1NC(=O)c1cccc(Cl)c1 | 1.49
29 | Cc1cc(S(N)(=O)=O)ccc1NC(=O)COc1ccc(Cl)cc1NC(=O)c1ccccc1 | 1.59
30 | Cc1cc(S(N)(=O)=O)ccc1NC(=O)COc1ccc(Cl)cc1NC(=O)c1ccccc1C | 2.29
31 | Cc1cccc(C(=O)Nc2cc(Cl)ccc2OCC(=O)Nc2ccc(S(N)(=O)=O)cc2C)c1 | 0.46
32 | Cc1ccc(C(=O)Nc2cc(Cl)ccc2OCC(=O)Nc2ccc(S(N)(=O)=O)cc2C)cc1 | 0.93
33 | Cc1cc(S(N)(=O)=O)ccc1NC(=O)COc1ccc(Cl)cc1NC(=O)c1cccc(F)c1 | 1.02
34 | Cc1cc(S(N)(=O)=O)ccc1NC(=O)COc1ccc(Cl)cc1NC(=O)c1ccccc1[N+](=O)[O-] | 0.29
35 | Cc1cc(S(N)(=O)=O)ccc1NC(=O)COc1ccc(Cl)cc1NC(=O)c1cccc([N+](=O)[O-])c1 | 0.46
36 | Cc1cc(S(N)(=O)=O)ccc1NC(=O)COc1ccc(Cl)cc1NC(=O)c1cccc(C(F)(F)F)c1 | 52.9
37 | COc1ccc(C(=O)Nc2cc(Cl)ccc2OCC(=O)Nc2ccc(S(N)(=O)=O)cc2C)cc1 | 18.1
38 | Cc1ccc(C(=O)Nc2cc(Cl)ccc2OCC(=O)Nc2ccc(S(N)(=O)=O)cc2C)c(C)c1 | 0.09
39 | Cc1ccc(C)c(C(=O)Nc2cc(Cl)ccc2OCC(=O)Nc2ccc(S(N)(=O)=O)cc2C)c1 | 0.14

target: Human immunodeficiency virus type 1 reverse transcriptase (Human immunodeficiency virus 1, UniProt Q72547); assay: Inhibition of wild type HIV1 reverse transcriptase activity using poly (rA)/oligo (dT)15 homopolymer template after 1 hr by ELISA; details: not given
Procedure, shortened: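 Wild-type RT; oligo(dT) immobilized on plates, poly(rA) template, biotin-11-dUTP incorporation. Reaction: 50 mM Tris-HCl pH 8.3, 3 mM MgCl2, 75 mM KCl, 5 mM DTT, 0.13 mg/mL BSA, […]; 37 °C, 1 h. Detection by streptavidin-alkaline phosphatase and PNPP (30 min, 37 °C), stopped with 0.5 M NaOH.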

Row | SMILES | IC50 [µM]
40 | Cc1cc(S(N)(=O)=O)ccc1NC(=O)COc1ccc(Cl)cc1C(=O)c1cc(Cl)cc(C#N)c1 | 0.00269

test system: Human immunodeficiency virus 2; assay: Antiviral activity against HIV2 ROD infected in human C8166 cells assessed as protection against virus-induced cytopathic effect after 3 days by syncytium reduction assay; format: functional, organism-based; details: Human immunodeficiency virus 2, ISOLATE ROD, C8166, 72 h; procedure, shortened: as §1

Row | SMILES | EC50 [µM]
41 | Cc1cc(S(N)(=O)=O)ccc1NC(=O)COc1ccc(Cl)cc1NC(=O)c1cccc(Cl)c1 | 52.5
42 | Cc1cc(S(N)(=O)=O)ccc1NC(=O)COc1ccc(Cl)cc1NC(=O)c1ccccc1 | 72.1
43 | Cc1cc(S(N)(=O)=O)ccc1NC(=O)COc1ccc(Cl)cc1NC(=O)c1ccccc1C | 55.5
44 | Cc1cccc(C(=O)Nc2cc(Cl)ccc2OCC(=O)Nc2ccc(S(N)(=O)=O)cc2C)c1 | 29.6
45 | Cc1ccc(C(=O)Nc2cc(Cl)ccc2OCC(=O)Nc2ccc(S(N)(=O)=O)cc2C)cc1 | 57.3
46 | Cc1cc(S(N)(=O)=O)ccc1NC(=O)COc1ccc(Cl)cc1NC(=O)c1cccc(F)c1 | 186
47 | Cc1cc(S(N)(=O)=O)ccc1NC(=O)COc1ccc(Cl)cc1NC(=O)c1ccccc1[N+](=O)[O-] | 11.8
48 | Cc1cc(S(N)(=O)=O)ccc1NC(=O)COc1ccc(Cl)cc1NC(=O)c1cccc([N+](=O)[O-])c1 | 36.1
49 | Cc1cc(S(N)(=O)=O)ccc1NC(=O)COc1ccc(Cl)cc1NC(=O)c1cccc(C(F)(F)F)c1 | 81.3
50 | COc1ccc(C(=O)Nc2cc(Cl)ccc2OCC(=O)Nc2ccc(S(N)(=O)=O)cc2C)cc1 | 58.8
51 | Cc1ccc(C(=O)Nc2cc(Cl)ccc2OCC(=O)Nc2ccc(S(N)(=O)=O)cc2C)c(C)c1 | 41.4
52 | Cc1ccc(C)c(C(=O)Nc2cc(Cl)ccc2OCC(=O)Nc2ccc(S(N)(=O)=O)cc2C)c1 | 27.7

test system: C8166; assay: Cytotoxicity against human C8166 cells assessed as decrease in cell viability by MTT assay; format: functional; details: not given
Procedure, shortened: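 Uninfected C8166 cells exposed to compound; viability read by MTT colorimetric assay at A570/630. CC50, the concentration reducing viable cells by 50%, taken from dose-response curve. Mean of at least two separate experiments.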

Row | SMILES | CC50 [µM]
53 | Cc1cc(S(N)(=O)=O)ccc1NC(=O)COc1ccc(Cl)cc1C(=O)c1cc(Cl)cc(C#N)c1 | > 387
54 | Cc1cc(S(N)(=O)=O)ccc1NC(=O)COc1ccc(Cl)cc1NC(=O)c1cccc(Cl)c1 | 59.7
55 | Cc1cc(S(N)(=O)=O)ccc1NC(=O)COc1ccc(Cl)cc1NC(=O)c1ccccc1 | 207
56 | Cc1cc(S(N)(=O)=O)ccc1NC(=O)COc1ccc(Cl)cc1NC(=O)c1ccccc1C | 67.3
57 | Cc1cccc(C(=O)Nc2cc(Cl)ccc2OCC(=O)Nc2ccc(S(N)(=O)=O)cc2C)c1 | 52.9
58 | Cc1ccc(C(=O)Nc2cc(Cl)ccc2OCC(=O)Nc2ccc(S(N)(=O)=O)cc2C)cc1 | 54.2
59 | Cc1cc(S(N)(=O)=O)ccc1NC(=O)COc1ccc(Cl)cc1NC(=O)c1cccc(F)c1 | 243
60 | Cc1cc(S(N)(=O)=O)ccc1NC(=O)COc1ccc(Cl)cc1NC(=O)c1ccccc1[N+](=O)[O-] | 54.8
61 | Cc1cc(S(N)(=O)=O)ccc1NC(=O)COc1ccc(Cl)cc1NC(=O)c1cccc([N+](=O)[O-])c1 | 58.8
62 | Cc1cc(S(N)(=O)=O)ccc1NC(=O)COc1ccc(Cl)cc1NC(=O)c1cccc(C(F)(F)F)c1 | 124
63 | COc1ccc(C(=O)Nc2cc(Cl)ccc2OCC(=O)Nc2ccc(S(N)(=O)=O)cc2C)cc1 | 69.5
64 | Cc1ccc(C(=O)Nc2cc(Cl)ccc2OCC(=O)Nc2ccc(S(N)(=O)=O)cc2C)c(C)c1 | 47.6
65 | Cc1ccc(C)c(C(=O)Nc2cc(Cl)ccc2OCC(=O)Nc2ccc(S(N)(=O)=O)cc2C)c1 | 79.7

test system: not listed separately; assay: Therapeutic index, ratio of CC50 for human C8166 cells to EC50 for wild type HIV1 3B infected in human C8166 cells; format: cell-based; details: C8166 cells infected with wild type HIV1 3B, read-out: Ratio CC50/EC50; procedure, shortened: as §2

Row | SMILES | selectivity ratio
66 | Cc1cc(S(N)(=O)=O)ccc1NC(=O)COc1ccc(Cl)cc1NC(=O)c1cccc(Cl)c1 | 18700
67 | Cc1cc(S(N)(=O)=O)ccc1NC(=O)COc1ccc(Cl)cc1NC(=O)c1ccccc1 | 56500
68 | Cc1cc(S(N)(=O)=O)ccc1NC(=O)COc1ccc(Cl)cc1NC(=O)c1ccccc1C | 3750
69 | Cc1cccc(C(=O)Nc2cc(Cl)ccc2OCC(=O)Nc2ccc(S(N)(=O)=O)cc2C)c1 | 36200
70 | Cc1ccc(C(=O)Nc2cc(Cl)ccc2OCC(=O)Nc2ccc(S(N)(=O)=O)cc2C)cc1 | 10600
71 | Cc1cc(S(N)(=O)=O)ccc1NC(=O)COc1ccc(Cl)cc1NC(=O)c1cccc(F)c1 | 68800
72 | Cc1cc(S(N)(=O)=O)ccc1NC(=O)COc1ccc(Cl)cc1NC(=O)c1ccccc1[N+](=O)[O-] | 185000
73 | Cc1cc(S(N)(=O)=O)ccc1NC(=O)COc1ccc(Cl)cc1NC(=O)c1cccc([N+](=O)[O-])c1 | 89400
74 | Cc1cc(S(N)(=O)=O)ccc1NC(=O)COc1ccc(Cl)cc1NC(=O)c1cccc(C(F)(F)F)c1 | 82
75 | COc1ccc(C(=O)Nc2cc(Cl)ccc2OCC(=O)Nc2ccc(S(N)(=O)=O)cc2C)cc1 | 340
76 | Cc1ccc(C(=O)Nc2cc(Cl)ccc2OCC(=O)Nc2ccc(S(N)(=O)=O)cc2C)c(C)c1 | 85300
77 | Cc1ccc(C)c(C(=O)Nc2cc(Cl)ccc2OCC(=O)Nc2ccc(S(N)(=O)=O)cc2C)c1 | 213000
